Measured values as given in ChEMBL document CHEMBL4270599, “Synthesis of a 3'-C-ethynyl-β-d-ribofuranose purine nucleoside library: Discovery of C7-deazapurine analogs as potent antiproliferative nucleosides” (Eur J Med Chem, 2018).

Legend:
SK-MEL-2 = test: Growth inhibition of human SK-MEL-2 cells assessed as cell growth at 10^-8 M incubated for 48 hrs by sulforhodamine B assay relative to control; format: functional; details: SK-MEL-2, 48 h, read-out: Activity
T47D = test: Growth inhibition of human T47D cells assessed as cell growth at 10^-8 M incubated for 48 hrs by sulforhodamine B assay relative to control; format: functional; details: read-out: Activity
OVCAR-3 [1] = test: Growth inhibition of human OVCAR3 cells assessed as cell growth at 10^-7 M incubated for 48 hrs by sulforhodamine B assay relative to control; format: functional; details: OVCAR-3, 48 h, read-out: Activity
NCI-H226 [2] = test: Growth inhibition of human NCI-H226 cells assessed as cell growth at 10^-7 M incubated for 48 hrs by sulforhodamine B assay relative to control; format: functional; details: NCI-H226, 48 h, read-out: Activity
HeLa = test: Antiproliferative activity against human HeLa cells after 72 hrs by Coulter counter method; format: functional, cell-based
Procedure, shortened: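 Cell count assay in 96-well microtiter plates; (5–7.5) × 10⁴ tumor cells per well plus test compound. Cells proliferated at 37 °C in humidified CO₂-controlled atmosphere, 48 h for murine leukemia L1210, 72 h for human lymphocytic CEM and cervix carcinoma HeLa. Counted by Coulter counter; IC₅₀ is the concentration that inhibits proliferation by 50%.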

RPMI-8226 = test: Cytotoxicity against human RPMI8226 cells after 48 hrs by SRB assay; format: functional; details: RPMI-8226, 48 h; for CC50: read-out: LC50 (the source's name)
786-0 = test: Growth inhibition of human 786-0 cells assessed as cell growth at 10^-6 M incubated for 48 hrs by sulforhodamine B assay relative to control; format: functional; details: 786-0, 48 h, read-out: Activity
NCI-H322M [3] = test: Growth inhibition of human NCI-H322M cells assessed as cell growth at 10^-7 M incubated for 48 hrs by sulforhodamine B assay relative to control; format: functional; details: read-out: Activity
NCI-H322M [4] = test: Growth inhibition of human NCI-H322M cells assessed as cell growth at 10^-8 M incubated for 48 hrs by sulforhodamine B assay relative to control; format: functional; details: read-out: Activity
DU-145 = test: Growth inhibition of human DU145 cells assessed as cell growth at 10^-8 M incubated for 48 hrs by sulforhodamine B assay relative to control; format: functional; details: DU-145, 48 h, read-out: Activity
TK-10 = test: Growth inhibition of human TK10 cells assessed as cell growth at 10^-8 M incubated for 48 hrs by sulforhodamine B assay relative to control; format: functional; details: TK-10, 48 h, read-out: Activity
OVCAR-8 = test: Growth inhibition of human OVCAR8 cells assessed as cell growth at 10^-6 M incubated for 48 hrs by sulforhodamine B assay relative to control; format: functional; details: OVCAR-8, 48 h, read-out: Activity
SNB-19 = test: Cytotoxicity against human SNB19 cells after 48 hrs by SRB assay; format: functional; details: SNB-19, 48 h
Hs-578T = test: Growth inhibition of human Hs 578T cells assessed as cell growth at 10^-5 M incubated for 48 hrs by sulforhodamine B assay relative to control; format: functional; details: read-out: Activity
A549 = test: Growth inhibition of human A549/ATCC cells assessed as cell growth at 10^-6 M incubated for 48 hrs by sulforhodamine B assay relative to control; format: functional; details: A549, 48 h, read-out: Activity
SW-620 = test: Cytotoxicity against human SW620 cells after 48 hrs by SRB assay; format: functional; details: SW-620, 48 h; for CC50: read-out: pLC50 (the source's name) (converted)
U-251 = test: Growth inhibition of human U251 cells assessed as cell growth at 10^-5 M incubated for 48 hrs by sulforhodamine B assay relative to control; format: functional; details: U-251, 48 h, read-out: Activity
KM12 = test: Growth inhibition of human KM12 cells assessed as cell growth at 10^-5 M incubated for 48 hrs by sulforhodamine B assay relative to control; format: functional; details: KM12, 48 h, read-out: Activity
OVCAR-4 = test: Growth inhibition of human OVCAR4 cells assessed as cell growth at 10^-6 M incubated for 48 hrs by sulforhodamine B assay relative to control; format: functional; details: OVCAR-4, 48 h, read-out: Activity
NCI-H226 [5] = test: Cytotoxicity against human NCI-H226 cells after 48 hrs by SRB assay; format: functional; details: NCI-H226, 48 h
PC-3 = test: Growth inhibition of human PC3 cells assessed as cell growth at 10^-6 M incubated for 48 hrs by sulforhodamine B assay relative to control; format: functional; details: PC-3, 48 h, read-out: Activity
SN12C [6] = test: Growth inhibition of human SN12C cells assessed as cell growth at 10^-5 M incubated for 48 hrs by sulforhodamine B assay relative to control; format: functional; details: read-out: Activity
MDA-MB-435 = test: Growth inhibition of human MDA-MB-435 cells assessed as cell growth at 10^-8 M incubated for 48 hrs by sulforhodamine B assay relative to control; format: functional; details: MDA-MB-435, 48 h, read-out: Activity
BT-549 = test: Growth inhibition of human BT549 cells assessed as cell growth at 10^-6 M incubated for 48 hrs by sulforhodamine B assay relative to control; format: functional; details: BT-549, 48 h, read-out: Activity
SN12C [7] = test: Growth inhibition of human SN12C cells assessed as cell growth at 10^-8 M incubated for 48 hrs by sulforhodamine B assay relative to control; format: functional; details: read-out: Activity
MDA-MB-468 = test: Growth inhibition of human MDA-MB-468 cells assessed as cell growth at 10^-8 M incubated for 48 hrs by sulforhodamine B assay relative to control; format: functional; details: MDA-MB-468, 48 h, read-out: Activity
OVCAR-3 [8] = test: Growth inhibition of human OVCAR3 cells assessed as cell growth at 10^-6 M incubated for 48 hrs by sulforhodamine B assay relative to control; format: functional; details: OVCAR-3, 48 h, read-out: Activity
CCRF-CEM [9] = test: Growth inhibition of human CCRF-CEM cells assessed as cell growth at 10^-8 M incubated for 48 hrs by sulforhodamine B assay relative to control; format: functional; details: read-out: Activity
CCRF-CEM [10] = test: Growth inhibition of human CCRF-CEM cells assessed as cell growth at 10^-5 M incubated for 48 hrs by sulforhodamine B assay relative to control; format: functional; details: read-out: Activity
M14 = test: Growth inhibition of human M14 cells assessed as cell growth at 10^-6 M incubated for 48 hrs by sulforhodamine B assay relative to control; format: functional; details: M14, 48 h, read-out: Activity
SF-295 = test: Growth inhibition of human SF295 cells assessed as cell growth at 10^-8 M incubated for 48 hrs by sulforhodamine B assay relative to control; format: functional; details: SF-295, 48 h, read-out: Activity
[11] = Antiproliferative activity against HELF cells after 4 days by Coulter counter method; format: cell-based; details: Homo sapiens, 96 h
[12] = read-out: pLC50 (the source's name) (converted)
[13] = read-out: LC50 (the source's name)

C#C[C@@]1(O)[C@@H](CO)O[C@@H](n2ccc3c(N)ncnc32)[C@@H]1O
growth at 0.01 µM (SK-MEL-2): 88% | growth at 0.01 µM (T47D): 92% | growth at 0.1 µM (OVCAR-3 [1]): 106% | growth at 0.1 µM (NCI-H226 [2]): 111% | IC50 (HeLa): 0.88 µM | CC50 (RPMI-8226): > 100 µM | TGI (RPMI-8226; read-out: TGI): > 100 µM | GI50 (RPMI-8226; read-out: pGI50 (converted)): 0.776 µM | TGI (RPMI-8226; read-out: pTGI (converted)): > 100 µM | growth at 1 µM (786-0): 68% | growth at 0.1 µM (NCI-H322M [3]): 94% | growth at 0.01 µM (NCI-H322M [4]): 99% | growth at 0.01 µM (DU-145): 103% | growth at 0.01 µM (TK-10): 101% | growth at 1 µM (OVCAR-8): 51% | TGI (SNB-19; read-out: TGI): 6.6 µM | GI50 (SNB-19; read-out: pGI50 (converted)): 1.62 µM | CC50 (SNB-19; [12]): > 100 µM | TGI (SNB-19; read-out: pTGI (converted)): 6.61 µM | growth at 10 µM (Hs-578T): 19% | growth at 1 µM (A549): 56% | TGI (SW-620; read-out: TGI): 12.7 µM | GI50 (SW-620; read-out: pGI50 (converted)): 0.49 µM | CC50 (SW-620): > 100 µM | TGI (SW-620; read-out: pTGI (converted)): 12.6 µM | growth at 10 µM (U-251): 2% | growth at 10 µM (KM12): 2% | growth at 1 µM (OVCAR-4): 75% | TGI (NCI-H226 [5]; read-out: TGI): 4.85 µM | GI50 (NCI-H226 [5]; read-out: pGI50 (converted)): 2.04 µM | CC50 (NCI-H226 [5]; [12]): 26.3 µM | TGI (NCI-H226 [5]; read-out: pTGI (converted)): 4.9 µM | growth at 1 µM (PC-3): 45% | growth at 10 µM (SN12C [6]): -31% | growth at 0.01 µM (MDA-MB-435): 92% | growth at 1 µM (BT-549): 80% | growth at 0.01 µM (SN12C [7]): 94% | growth at 0.01 µM (MDA-MB-468): 93% | growth at 1 µM (OVCAR-3 [8]): 92% | growth at 0.01 µM (CCRF-CEM [9]): 102% | growth at 10 µM (CCRF-CEM [10]): 14% | growth at 1 µM (M14): 73% | growth at 0.01 µM (SF-295): 89%

C#C[C@@]1(O)[C@@H](CO)O[C@@H](n2cc(I)c3c(N)ncnc32)[C@@H]1O
growth at 0.01 µM (SK-MEL-2): 84 to 101% | growth at 0.01 µM (T47D): 13 to 44% | growth at 0.1 µM (OVCAR-3 [1]): 76 to 79% | growth at 0.1 µM (NCI-H226 [2]): 75 to 95% | IC50 (HeLa): 0.18 µM | GI50 (RPMI-8226; read-out: GI50): 0.275 to 0.428 µM | CC50 (RPMI-8226): 91.5 to 100 µM | TGI (RPMI-8226; read-out: TGI): 4.57 to 6.65 µM | growth at 1 µM (786-0): 13 to 23% | growth at 0.1 µM (NCI-H322M [3]): 69 to 82% | growth at 0.01 µM (NCI-H322M [4]): 75 to 86% | growth at 0.01 µM (DU-145): 91 to 94% | growth at 0.01 µM (TK-10): 85 to 94% | growth at 1 µM (OVCAR-8): 3 to 5% | GI50 (SNB-19; read-out: GI50): 0.0535 to 0.185 µM | CC50 (SNB-19; [13]): > 100 µM | TGI (SNB-19; read-out: TGI): 25 to 100 µM | growth at 1 µM (A549): 29 to 41% | GI50 (SW-620; read-out: GI50): 0.0572 to 0.059 µM | TGI (SW-620; read-out: TGI): > 100 µM | CC50 (SW-620): > 100 µM | TGI (SW-620; read-out: pTGI (converted)): > 100 µM | growth at 10 µM (U-251): 4% | growth at 10 µM (KM12): 3 to 12% | growth at 1 µM (OVCAR-4): 38 to 53% | GI50 (NCI-H226 [5]; read-out: GI50): 1.35 to 2.18 µM | CC50 (NCI-H226 [5]; [13]): > 100 µM | TGI (NCI-H226 [5]; read-out: TGI): > 100 µM | TGI (NCI-H226 [5]; read-out: pTGI (converted)): > 100 µM | growth at 1 µM (PC-3): 13 to 14% | growth at 10 µM (SN12C [6]): 5 to 7% | growth at 0.01 µM (MDA-MB-435): 83 to 93% | growth at 1 µM (BT-549): 17 to 32% | growth at 0.01 µM (SN12C [7]): 85 to 90% | growth at 0.01 µM (MDA-MB-468): 81 to 93% | growth at 1 µM (OVCAR-3 [8]): 24 to 33% | growth at 0.01 µM (CCRF-CEM [9]): 97% | growth at 10 µM (CCRF-CEM [10]): 5 to 6% | IC50 [11]: 0.032 µM | growth at 1 µM (M14): 38 to 43% | growth at 0.01 µM (SF-295): 90%
